High-throughput results from PubChem BioAssay.
MrgX1 agonist = agonists of human MrgX1 receptor, primary screen, HEK293 cells, Fluo-4 calcium flux; Mas-related G-protein coupled receptor member X1 (Homo sapiens), Q96LB2; Fluo-4 calcium fluorescence, agonist mode; stronger effect = higher value; B-score at 10 µM; hit rate 0.44% among 310,000;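 active = calcium response B-score plate-corrected fluorescence ratio at least 3 library SD, with starting fluorescence B-score inside 5 SD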
Target sequence (Q96LB2 whole entry, looked up): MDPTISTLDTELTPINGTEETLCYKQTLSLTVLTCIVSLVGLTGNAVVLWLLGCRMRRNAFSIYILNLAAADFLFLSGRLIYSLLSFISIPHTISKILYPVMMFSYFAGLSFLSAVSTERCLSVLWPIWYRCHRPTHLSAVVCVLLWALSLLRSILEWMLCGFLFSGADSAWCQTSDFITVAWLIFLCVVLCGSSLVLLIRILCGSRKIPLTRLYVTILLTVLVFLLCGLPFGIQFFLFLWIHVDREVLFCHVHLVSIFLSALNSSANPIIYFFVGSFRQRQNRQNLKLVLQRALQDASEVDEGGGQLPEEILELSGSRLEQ
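Material: MrgX1-expressing HEK293 cells / Dosing: compound as first of three additions / Incubation: overnight seeding, then 1 h dark dye loading / Signal: Fluo-4 NW calcium fluorescence / Evaluation: B-scored fluorescence response ratio / Benchmarks: positive and negative control wells on each plate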
MrgX1 allo act = positive allosteric modulators of MrgX1, primary screen, HEK293 cells, Fluo-4 calcium flux; FDSS; stronger effect = higher value; B-score at 10 µM; hit rate 0.63% among 310,000; AID 588675, 2011;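 active = plate-corrected calcium response at least 3 library SD above typical, normal starting fluorescence, not activating the receptor alone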;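 note: compound read alongside a low EC10 to EC30 dose of BAM8-22 agonist; peak minus trough fluorescence over baseline measured at the second addition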
RGS4 pot = RGS4 potentiators or activators, primary screen, cell-based, HEK293 M3R inducible RGS4, calcium flux | carbachol calcium flux Fluo4; stronger effect = lower value | B-score at 10 µM | hit rate 0.92% among 310,000 | AID 463111, 2010;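 active = B-score of the integrated calcium signal more than 4 SD below the library mean, with starting fluorescence not abnormally high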;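 note: negative B-score means reduced calcium response which marks RGS4 activation or potentiation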
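Reagent: ECmax carbachol challenge; Test system: M3R-expressing HEK293 line, RGS4 induced by doxycycline; Schedule: overnight RGS4 induction, 30 min dye load 37 °C, 20 min compound RT; Detection: calcium dye Fluo4 fluorescence; Read-out: Agonist-evoked peak-minus-minimum fluorescence over baseline, integrated ratio, B score.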
RGS4 block = RGS4 inhibitors, primary screen, cell-based, HEK293 M3R inducible RGS4, calcium flux; Fluo-4 calcium flux; stronger effect = higher value; triggered by carbachol at its EC20; B-score at 10 µM; hit rate 0.45% among 310,000; AID 463165, 2010;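 active = B-score, a plate-corrected calcium signal, over three deviations above library mean, with baseline fluorescence within five deviations of library mean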;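 note: RGS4 expression induced by doxycycline in cells with stable M3 receptor; B-score is computed from the integrated fluorescence ratio over baseline after carbachol; higher B-score means a larger calcium signal and so more RGS4 inhibition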
Target sequence (P49798 whole entry, looked up): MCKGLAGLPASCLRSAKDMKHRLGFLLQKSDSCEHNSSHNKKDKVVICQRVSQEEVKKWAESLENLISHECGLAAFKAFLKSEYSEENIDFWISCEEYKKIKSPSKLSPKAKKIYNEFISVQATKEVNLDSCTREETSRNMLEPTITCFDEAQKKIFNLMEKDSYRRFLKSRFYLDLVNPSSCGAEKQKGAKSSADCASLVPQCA
MrgX1 antagonist = antagonists of human MrgX1 receptor, primary screen, HEK293 cells, Fluo-4 calcium flux; B-score at 10 µM; BAM8-22 antagonism; stronger effect = lower value; Mas-related G-protein coupled receptor member X1 (Homo sapiens), Q96LB2; AID 588676, 2011; hit rate 1.3% among 310,000;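 active = calcium-response B-score plate-corrected more than 3 library SD below zero, starting fluorescence within 5 deviations, no agonist response on first addition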;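 note: peak minus trough fluorescence over baseline after final BAM8-22 challenge near maximal dose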
MrgX1 ant reconf = MrgX1 receptor antagonists, duplicate retest, confirmation, HEK293 cells, Fluo-4 calcium flux; shares compounds with MrgX1 antagonist; BAM8-22 calcium flux; stronger effect = lower value; remaining BAM8-22 calcium response % of control (stronger effect = lower value), % at 10 µM; hit rate 19% among 2,300; AID 602420, 2012;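 active = remaining agonist calcium response no higher than 100% minus 3 SD of agonist-only control wells, with starting fluorescence near control levels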;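 note: agonist BAM8-22 given at a near maximal EC90 to ECmax level; peak minus minimum fluorescence divided by baseline after agonist addition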
HEK293 Ca flux = nonspecific calcium signal in parental HEK293, confirmation, counter-screen for MrgX1 antagonist project, parental HEK293 cells, Fluo-4 calcium flux; Fluo-4 calcium fluorescence, FDSS; hit rate 2% among 4,000; shares compounds with MrgX1 antagonist; fluorescence ratio F(max-min)/F0 at 10 µM;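 active = duplicate-averaged calcium fluorescence ratio at least three times the standard deviation of buffer wells, a nonspecific response in parental cells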
HEK293 Ca counter = calcium response in parental HEK293 cells, primary screen, counter-screen for MrgX1 allosteric activator project, cell-based, Fluo-4 calcium flux, duplicate. fluorescence ratio F(max-min)/F0 at 10 µM. Fluo-4 fluorescence ratio; stronger effect = higher value. shares compounds with MrgX1 antagonist. hit rate 0.4% among 4,000. AID 624114, 2012;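 active = calcium fluorescence ratio, averaged over duplicates, at least 3 SD of the buffer-well ratio, meaning a nonspecific response in receptor-free cells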;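 note: untransfected parental HEK293 lacking MrgX1 used as counterscreen for MrgX1 allosteric activators; fluorescence change taken during the second addition on a kinetic imager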
HEK293 Ca cntr2 = calcium response in parental HEK293 cells, primary screen, counter-screen for MrgX1 agonist project, cell-based, Fluo-4 calcium flux, duplicate, agonist mode; shares compounds with MrgX1 antagonist; Fluo-4 calcium fluorescence (FDSS); stronger effect = higher value; fluorescence ratio F(max-min)/F0 at 10 µM; hit rate 8.7% among 4,000; AID 624115, 2012;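 active = calcium fluorescence ratio at least three times the spread of buffer wells, meaning a non-specific response in parental cells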
* marks the source's active call; other numbers are inactive results. Sampled rows, rich in hits. Any-hit rate of the full collection: about 3.5%.

Results for COc1ncnc2sc(-c3ccccc3)cc12 ?
MrgX1 agonist: inactive; MrgX1 allo act: inactive; RGS4 pot: inactive; RGS4 block: inactive; MrgX1 antagonist: inactive

What do the screens show for `c1csc(-c2nnc3ccccn23)c1`?
MrgX1 agonist: inactive; MrgX1 allo act: inactive; RGS4 pot: inactive; RGS4 block: inactive; MrgX1 antagonist: inactive

Results for Cc1ccccc1Oc1ccc(NC(=O)C2CC=CCC2C(=O)O)cc1 (stereo not given) ?
MrgX1 agonist: inactive; MrgX1 allo act: inactive; RGS4 pot: inactive; RGS4 block: inactive; MrgX1 antagonist: inactive

How did COc1ccc(NS(=O)(=O)c2csc(C(=O)N3CCCC3)c2)c(OC)c1 do in these assays?
MrgX1 agonist: inactive; MrgX1 allo act: inactive; RGS4 pot: inactive; RGS4 block: inactive; MrgX1 antagonist: inactive

What do the screens show for `COc1ccc(NC(=O)Cn2cnc3c(oc4nc5c(cc43)COC(C)(C)C5)c2=O)cc1`?
MrgX1 agonist: inactive; MrgX1 allo act: inactive; RGS4 pot: inactive; RGS4 block: inactive; MrgX1 antagonist: inactive

Results for O=C(CN1C(=O)NC2(CCCCC2)C1=O)Nc1cccc(S(=O)(=O)N2CCOCC2)c1 ?
MrgX1 agonist: inactive; MrgX1 allo act: inactive; RGS4 pot: inactive; RGS4 block: inactive; MrgX1 antagonist: -5.38*; MrgX1 ant reconf: inactive; HEK293 Ca flux: inactive; HEK293 Ca counter: inactive; HEK293 Ca cntr2: inactive

What do the screens show for `COc1ccc(C2NC(C(=O)O)Cc3c2[nH]c2ccccc32)cc1OC` (stereo not given)?
MrgX1 agonist: inactive; MrgX1 allo act: inactive; RGS4 pot: inactive; RGS4 block: inactive; MrgX1 antagonist: -6.73*; MrgX1 ant reconf: inactive; HEK293 Ca flux: inactive; HEK293 Ca counter: inactive; HEK293 Ca cntr2: inactive

Results for NS(=O)(=O)c1ccc(-n2nncc2C23CC4CC(CC(C4)C2)C3)cc1 ?
MrgX1 agonist: inactive; MrgX1 allo act: inactive; RGS4 pot: inactive; RGS4 block: inactive; MrgX1 antagonist: -7.32*; MrgX1 ant reconf: inactive; HEK293 Ca flux: inactive; HEK293 Ca counter: inactive; HEK293 Ca cntr2: inactive

How did Cc1ccc(NC(=O)c2ccc3ncsc3c2)cc1S(=O)(=O)N(C)C do in these assays?
MrgX1 agonist: inactive; MrgX1 allo act: inactive; RGS4 pot: inactive; RGS4 block: inactive; MrgX1 antagonist: -5.44*; MrgX1 ant reconf: inactive; HEK293 Ca flux: inactive; HEK293 Ca counter: inactive; HEK293 Ca cntr2: inactive

Results for Cc1cc(C(=O)CSc2nnc(Cc3ccccc3)o2)c(C)n1Cc1ccc2c(c1)OCO2 ?
MrgX1 agonist: inactive; MrgX1 allo act: inactive; RGS4 pot: inactive; RGS4 block: inactive; MrgX1 antagonist: -7.54*; MrgX1 ant reconf: inactive; HEK293 Ca flux: inactive; HEK293 Ca counter: inactive; HEK293 Ca cntr2: inactive

Results for COc1cc(/C=C/c2nc3ccccc3s2)cc(OC)c1O ?
MrgX1 agonist: inactive; MrgX1 allo act: inactive; RGS4 pot: inactive; RGS4 block: inactive; MrgX1 antagonist: -5.74*; MrgX1 ant reconf: inactive; HEK293 Ca flux: inactive; HEK293 Ca counter: inactive; HEK293 Ca cntr2: inactive

Results for COc1ccc(-c2nc3ccccc3nc2-c2ccccc2)cc1OC ?
MrgX1 agonist: inactive; MrgX1 allo act: inactive; RGS4 pot: inactive; RGS4 block: inactive; MrgX1 antagonist: inactive

What do the screens show for `N#Cc1c2n(cnc1=O)CCCCC2`?
MrgX1 agonist: inactive; MrgX1 allo act: inactive; RGS4 pot: inactive; RGS4 block: inactive; MrgX1 antagonist: -4.94*; MrgX1 ant reconf: inactive; HEK293 Ca flux: inactive; HEK293 Ca counter: inactive; HEK293 Ca cntr2: inactive

Results for Cc1cc(C)c(OCC(=O)OCC(=O)N2c3ccccc3CC2C)c(C)c1 (stereo not given) ?
MrgX1 agonist: inactive; MrgX1 allo act: inactive; RGS4 pot: inactive; RGS4 block: inactive; MrgX1 antagonist: inactive

Results for CN(C)S(=O)(=O)N(CC(=O)Nc1ccc(S(=O)(=O)N2CCCC2)cc1)c1ccccc1 ?
MrgX1 agonist: inactive; MrgX1 allo act: inactive; RGS4 pot: inactive; RGS4 block: inactive; MrgX1 antagonist: inactive

How did COc1ccc(NC(=O)NCc2cccnc2)cc1 do in these assays?
MrgX1 agonist: inactive; MrgX1 allo act: inactive; RGS4 pot: inactive; RGS4 block: inactive; MrgX1 antagonist: -7.56*; MrgX1 ant reconf: inactive; HEK293 Ca flux: inactive; HEK293 Ca counter: inactive; HEK293 Ca cntr2: inactive

What do the screens show for `CC(C)(C)NC(=O)c1cccc(NC(=O)c2ccc3c(c2)C(=O)N(C(C)(C)C)C3=O)c1`?
MrgX1 agonist: inactive; MrgX1 allo act: inactive; RGS4 pot: -7.08*; RGS4 block: inactive; MrgX1 antagonist: -10.9*; MrgX1 ant reconf: 79.3%*; HEK293 Ca flux: inactive; HEK293 Ca counter: inactive; HEK293 Ca cntr2: inactive

How did O=C(Nc1ccccc1)c1ccc(-c2ccc(Br)cc2)o1 do in these assays?
MrgX1 agonist: inactive; MrgX1 allo act: inactive; RGS4 pot: inactive; RGS4 block: inactive; MrgX1 antagonist: inactive

How did O=C(COc1ccc(Cl)cc1)NCCc1ccccn1 do in these assays?
MrgX1 agonist: inactive; MrgX1 allo act: inactive; RGS4 pot: inactive; RGS4 block: inactive; MrgX1 antagonist: -5.23*; MrgX1 ant reconf: 84.7%*; HEK293 Ca flux: inactive; HEK293 Ca counter: inactive; HEK293 Ca cntr2: inactive

Results for COc1ccc(Cc2ccc(OC)c(N)c2)cc1N ?
MrgX1 agonist: inactive; MrgX1 allo act: inactive; RGS4 pot: inactive; RGS4 block: inactive; MrgX1 antagonist: -5.5*; MrgX1 ant reconf: inactive; HEK293 Ca flux: inactive; HEK293 Ca counter: inactive; HEK293 Ca cntr2: inactive
